Reference: PubChem BioAssay AID588768 (The Scripps Research Institute Molecular Screening Center, 2011)
The source made the active and inactive calls.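 How the source made its calls: active means cytotoxic, with CC50, the dose killing half the cells, at or below 5 µM in either medium; inactive means CC50 above 5 µM in every panel.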

Assay: HEK293T cell viability reduction – WST-1 absorbance, serum-free and serum media, powder, cytotoxicity control for pPAFAH inhibitor project, dose response (AID 588768)
Method in brief: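 Test system: HEK 293T cells; repeats: five replicate wells per compound concentration; detection: WST-1 colorimetric absorbance; measure: CC50 from sigmoidal viability curve fit; medium: DMEM with or without 10% FCS; incubation: 48 h compound exposure of cells at 37 °C; doses: 7-point 1:5 series up to 50 µM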

In the case of `Cc1cc(N2CCN(C(=O)Oc3ccc(-c4ccccc4)cn3)CC2)c2ccccc2n1`, the CC50 (with 10% FCS) is reported as 35 µM (inactive) and the CC50 (without serum) is reported as 6.7 µM (inactive).

With `Cc1cc(N2CCN(C(=O)Oc3ccc(-c4ccccc4)cc3)CC2)c2ccccc2n1` the CC50 (with 10% FCS) was 12 µM (inactive) and the CC50 (without serum) was 1.8 µM.

For `Cc1cc(N2CCN(C(=O)Oc3ccc([N+](=O)[O-])cc3)CC2)c2ccccc2n1`, the CC50 (with 10% FCS) was 13 µM (inactive) and the CC50 (without serum) was 0.061 µM.
